# SR-BI HDL uptake – mouse SR-BI HDL lipid transfer inhibition; Q61009; ldlA[mSR-BI] CHO cells, DiI-HDL uptake fluorescence, 3 h; inhibition, % at 12.5 µM; actives 0.96% (n = 320,000); AID 488896;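 active = mean replicate inhibition of at least 70% and a set share of replicates each scoring 70 or more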;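 also: 0% = median of neutral control wells and 100% = median of positive control wells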
# Lipid droplet – hepatic lipid droplet formation modulation; AML12 mouse hepatocytes, oleate lipid droplets, BODIPY imaging; inhibition, % at 6.5 µM; actives 0.4% (n = 240,000); AID 1656;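 active = lipid droplet intensity inhibited by at least 50%, with more than 500 cells counted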
#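 Assay system: AML12 hepatocytes (mouse) / Also added: 100 µM oleic acid challenge / Times: overnight treatment with compound plus oleate / Detection: high-content imaging of BODIPY-stained droplets and DAPI nuclei / Evaluation: % inhibition of lipid droplet signal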
# AHR act – human AHR activation; activation, % at 5 µM; AHR-responsive luciferase reporter cells, luminescence; actives 2.5% (n = 320,000); P35869; in the data active = activation above about 47%;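 also: 0% = vehicle wells and 100% = reference agonist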
# Target sequence (P35869 whole entry, looked up): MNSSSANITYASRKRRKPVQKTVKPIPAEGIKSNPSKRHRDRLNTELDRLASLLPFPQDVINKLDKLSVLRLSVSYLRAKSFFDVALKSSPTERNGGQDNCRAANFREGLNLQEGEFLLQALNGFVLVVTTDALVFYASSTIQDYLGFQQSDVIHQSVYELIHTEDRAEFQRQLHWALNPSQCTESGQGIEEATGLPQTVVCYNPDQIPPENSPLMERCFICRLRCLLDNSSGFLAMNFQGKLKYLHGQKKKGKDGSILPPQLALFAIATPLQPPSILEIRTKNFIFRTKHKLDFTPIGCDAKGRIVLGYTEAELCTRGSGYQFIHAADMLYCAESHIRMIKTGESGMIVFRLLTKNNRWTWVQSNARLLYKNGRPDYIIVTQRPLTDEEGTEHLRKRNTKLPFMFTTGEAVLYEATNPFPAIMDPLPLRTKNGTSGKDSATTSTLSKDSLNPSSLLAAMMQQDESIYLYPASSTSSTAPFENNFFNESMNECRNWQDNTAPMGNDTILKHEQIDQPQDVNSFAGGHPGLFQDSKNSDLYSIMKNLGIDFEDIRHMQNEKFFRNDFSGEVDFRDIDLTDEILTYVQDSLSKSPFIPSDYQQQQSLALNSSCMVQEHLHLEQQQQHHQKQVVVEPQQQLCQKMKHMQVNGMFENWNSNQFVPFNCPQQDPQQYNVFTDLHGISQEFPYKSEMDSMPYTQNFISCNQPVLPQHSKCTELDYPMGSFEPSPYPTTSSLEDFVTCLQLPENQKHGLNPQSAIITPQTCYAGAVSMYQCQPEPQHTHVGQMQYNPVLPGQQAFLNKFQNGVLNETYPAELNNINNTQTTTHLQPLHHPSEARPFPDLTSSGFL
# CR mimetic SO – caloric restriction mimetics inhibiting age-related superoxide in yeast. AID 2690. superoxide response (% of plate mean), % at 10 µM. S. cerevisiae aged cells, superoxide DHE fluorescence; stronger effect = lower value. actives 0.18% (n = 330,000);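 active = superoxide response under a set limit, about three screen SD below normal, cut at about 65% in these data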;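 also: yeast aged for seven days with compound at 30 °C before DHE staining; 100% = average MFI of all compound-treated wells on the plate with controls excluded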
# SR-BI DiI-HDL act – activators of SR-BI mediated HDL lipid uptake. CHO ldlA[mSR-BI] cells, DiI-HDL uptake fluorescence, 3 h; 100 = double the neutral-control signal. activation, % at 12.5 µM. actives 0.096% (n = 320,000). AID 504775;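 active = mean replicate activation of at least 60% and every replicate at or above 60%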;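 also: 0% = median plate neutral-control signal and 100% = twice that signal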
#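 System: LDL receptor-deficient CHO ldlA cells overexpressing murine SR-BI | Timing: 3 h uptake period with compound, 37 °C | Medium: HEPES-buffered (25 mM, pH 7.4) F12 plus 0.5% BSA | Dosing: Single-point compound dose | Signal: Bottom-read fluorescence, 550/595 nm | Read-out: Retained DiI signal reflecting DiI-HDL uptake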
# SMARCA2 act – activators of SMARCA2 function; MG213 cells, MMTV-luciferase reporter, dexamethasone, overnight; activation, % at 9.1 µM; actives 1% (n = 370,000); AID 652017; in the data active = activation above about 7.8%;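 also: 0% = vehicle wells and 100% = reference activator wells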
# Numbers without * were called inactive; · = not tested or not shown. In the library only some 4.3% were active in any assay of this set; here they are far more common.
SMILES,SR-BI HDL uptake,Lipid droplet,AHR act,CR mimetic SO,SR-BI DiI-HDL act,SMARCA2 act
COC(=O)C1=C2c3[nH]c4ccccc4c3CCN2C(=O)CC1,19,·,54*,102,-19,0
CCNC(=O)Nc1ccc2c(c1)C(=O)N(C)[C@H]1CC[C@H](CC(=O)N[C@H](C)c3ccccc3)O[C@@H]1CO2,·,·,·,·,·,-3
COc1cc(NC(=S)Nc2ccccn2)cc(OC)c1OC,38,-13,77*,113,-38,-1
Cc1ncc(CO)c(/C=N/NC(=O)c2cc3c(s2)CCCC3)c1O,104*,-6,12,103,-104,-3
CCC(C)Nc1nc(-c2c[nH]c3ccccc23)cs1 (configuration not stated),15,-9,37,94,-15,-1
COc1ccc(-c2cn3c4c(sc3n2)CCCC4)cc1,24,-1,68*,105,-24,7
CCC(=O)Nc1nc(C)c(-c2csc(Nc3ccc(C(=O)O)cc3)n2)s1,-4,-13,·,·,4,-2
C=CCN(C)CC#Cc1ccc(OC)cc1,·,·,·,·,·,6
CC1(C)Cc2c(cnn2-c2ccccc2)C(=O)/C1=N\NC(=O)c1ccccc1N,75*,1,1,112,-75,-2
CCn1nc(NC(=O)C2CCCO2)c2cc3cc(C)ccc3nc21 (configuration not stated),-13,5,67*,84,13,0
O=C(Nc1cccc(C(F)(F)F)c1)c1cccnc1,-1,-1,56*,91,1,·
COc1ccccc1NC(=O)CCCn1c(=S)[nH]c2ccccc2c1=O,-4,19,48*,77,4,-2
CC1CCC2(CCC(=O)N2CCCOC(=O)NC(C)(C)C)CC1 (configuration not stated),·,·,·,·,·,2
CCOc1ccc(NC(=O)c2ccc(Cn3nc(C)cc3C)o2)cc1,37,-16,47*,101,-37,-4
CC1CCC/C(=N/Nc2nc3ccccc3s2)C1 (configuration not stated),13,18,62*,72,-13,-3
CCOC(=O)CNC(=O)N1CCc2ccc(NC(=O)c3ccccc3Cl)cc2C1,96*,8,5,92,-96,-3
O=C(Nc1nc2ncccn2c1-c1ccccc1)c1ccccc1,·,·,·,·,·,-1
O=C(COc1ccc2c(c1)OCO2)NCc1cccs1,1,·,49*,89,-1,-4
Cc1cc(C)c2c(-n3cccc3)c(NC(=O)OC(C)C)sc2n1,20,·,66*,125,-20,-2
Cc1cccc2cc(C#N)c(NCc3ccccc3)nc12,37,0,18,88,-37,-2
CCCCCCCCNS(=O)(=O)/C=C/c1ccc(OC)cc1CNC(=O)OC(C)(C)C,·,·,·,·,·,-5
O=C(/C=C/Nc1ccccc1)c1ccccc1,4,11,2,105,-4,5
CCN(CC)CCCN1C(=O)C2=C(C1=O)C1N(C)c3ccccc3[C@@]13C[C@@H](CO)N(C(=O)CCC(=O)OC)C3=N2 (some centres not stated),·,·,·,·,·,-2
O=C(NCCc1ccc(Cl)cc1)c1ccc2c(c1)ncn2C1CCCCC1,·,·,·,·,·,-7
COc1ccc(C)cc1NC(=O)NNC(=O)c1cc2ccccc2cc1O,117*,-8,14,80,-117,0
SMILES,SR-BI HDL uptake,Lipid droplet,AHR act,CR mimetic SO,SR-BI DiI-HDL act,SMARCA2 act
COc1cc(Cl)cc(/C=C/c2ccc3ccccc3n2)c1OC(C)=O,80*,-10,3,121,-80,3
COc1cc(C(=O)Nc2nnc(C3CC3)s2)ccc1OCc1c(C)noc1C,88*,4,4,92,-88,2
O=C(Cn1c(NCCO)nc2ccccc21)c1ccco1,-61,-9,-1,121,61*,1
O=C(CNc1nnnn1-c1ccccc1)N1CCCC1,·,·,·,·,·,-4
C#CC(=O)N(c1ccc(OC)cc1OC)C(C(=O)NC1CCCC1)c1cccs1 (configuration not stated),-10,123*,-3,116,10,-8
O=C(NCCc1ccccc1)OCc1cn(Cc2ccccc2Cl)nn1,·,·,·,·,·,-2
Cc1cc(C)c(C)c(C(=O)CSc2nnc(-c3ccc4[nH]c(C)c(C)c4c3)o2)c1C,84*,-2,25,100,-84,0
C=CCn1c(NC(=O)c2ccco2)nc2ccccc21,4,2,68*,90,-4,0
CC(C)(C)c1ccc(O)c(N)c1,·,·,48*,97,·,·
O=[N+]([O-])c1ccc(N=NN(CCO)CCO)cc1,-12,4,-1,97,12,-3
Cc1ccccc1Cn1cc(NC(=O)c2cc(C3CC3)on2)cn1,·,10,74*,94,·,1
Cn1cc(C(=O)c2ccc(Cl)cc2Cl)cc1C(=O)N/N=C(\N)COc1cccc(C(F)(F)F)c1,81*,-5,3,102,-81,0
COc1ccc(OCc2cc(C(=O)NC3CCOC(C)(C)C3)no2)c2ccccc12 (configuration not stated),29,-11,67*,109,-29,0
CC(C)c1ccc(NC(=O)c2cc(S(=O)(=O)N3CCCC3)c[nH]2)cc1,5,0,49*,116,-5,-3
C=CCNc1cccc2c1S(=O)(=O)N[C@@H](Cc1ccccc1)CO2,·,·,·,·,·,-3
Cc1ccc(OCC(=O)Nc2ccc(C)c(S(=O)(=O)N3CCCCCC3)c2)c([N+](=O)[O-])n1,74*,6,2,117,-74,-3
O=C(CCl)Nc1c(C(=O)Nc2ccc3c(c2)OCCO3)oc2ccccc12,4,1,23,94,-4,0
O=C(Nc1ccc(Cl)cc1)N1CCC(c2nc(-c3cccs3)no2)CC1,10,2,41,90,-10,-2
COc1ccc(/C=N/Nc2cc(C)nc(N3CCOCC3)n2)cc1OC,·,2,50*,112,·,-1
O=c1c2ccccc2nc(/C=C/c2ccc(O)cc2)n1CCc1ccccc1,43,-14,72*,99,-43,-2
CN(C)c1ccc(NC(=S)c2ccc3ccccc3n2)cc1,17,47,48*,95,-17,4
CC1=C[C@]2(C[N+](Cc3ccccc3)=C(N)N2)n2c(=O)n(-c3ccccc3)c(=O)n2C1,·,·,·,·,·,1
COc1ccc(-c2nnn(Cc3ccccc3)n2)cc1OC,4,0,3,98,-4,-2
COc1ccc(NC(=S)Nc2ccc(C)c(Cl)c2)cc1OC,33,14,5,86,-33,-1
COC(=O)C1=C(C)N(C)C(=NCc2ccccc2C(F)(F)F)NC1c1ccc(F)cc1 (configuration not stated),·,·,·,·,·,-4

# From PubChem
